ChEMBL document CHEMBL2321820, “Discovery of HSD-621 as a Potential Agent for the Treatment of Type 2 Diabetes” (ACS Med Chem Lett, 2013)

How the values were obtained:
Mus musculus [1] = organism: Mus musculus; assay: Toxicity in C57B6 DIO mouse assessed as elevation of aspartate aminotransferase at 0.3 mg/g of food after 31 days; assay type: organism-based; details: in vivo, po, 744 h
Mus musculus [2] = organism: Mus musculus; assay: Antidiabetic activity in C57B6 DIO mouse assessed as reduction in fasting glucose level at 0.3 mg/g of food after 31 days by HPLC analysis relative to untreated control; assay type: functional; set-up: scale not given: the % may be the effect or the level left
Procedure, shortened: (§1)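 Male C57B6 mice, 5.5–7 months old, kept on a 35.5% fat diet for 4 months. Compound was mixed into food at 0.3 mg drug/g food for 31 days. Controls received diet 12492. Glucose and insulin were measured fed and fasting.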

Mus musculus [3] = organism: Mus musculus; assay: Antidiabetic activity in C57B6 DIO mouse assessed as reduction in fed glucose level at 0.3 mg/g of food after 31 days by HPLC analysis relative to untreated control; assay type: functional; set-up: scale not given: the % may be the effect or the level left; procedure, shortened: as §1
Mus musculus [4] = organism: Mus musculus; assay: Toxicity in C57B6 DIO mouse assessed as body weight change at 0.3 mg/g of food after 31 days relative to untreated control; assay type: organism-based; details: in vivo, po, 744 h
[5] = target: T1, Peroxisome proliferator-activated receptor gamma (Homo sapiens, UniProt P37231); assay: Inhibition of PPARgamma (unknown origin)
T1 sequence (P37231 whole entry): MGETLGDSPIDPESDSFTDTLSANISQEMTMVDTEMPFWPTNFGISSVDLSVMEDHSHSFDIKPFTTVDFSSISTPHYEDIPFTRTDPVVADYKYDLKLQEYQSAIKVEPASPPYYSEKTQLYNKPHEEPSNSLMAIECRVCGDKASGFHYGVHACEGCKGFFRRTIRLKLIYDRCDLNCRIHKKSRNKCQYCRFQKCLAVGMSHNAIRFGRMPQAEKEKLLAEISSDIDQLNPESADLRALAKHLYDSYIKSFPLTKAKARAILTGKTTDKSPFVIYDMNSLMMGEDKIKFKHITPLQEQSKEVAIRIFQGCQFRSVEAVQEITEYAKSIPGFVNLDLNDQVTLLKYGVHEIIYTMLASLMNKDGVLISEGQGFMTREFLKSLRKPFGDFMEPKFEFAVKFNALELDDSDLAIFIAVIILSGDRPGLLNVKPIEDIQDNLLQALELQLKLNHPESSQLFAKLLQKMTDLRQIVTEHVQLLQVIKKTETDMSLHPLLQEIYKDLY

[6] = target: T2, Peroxisome proliferator-activated receptor alpha (Homo sapiens, UniProt Q07869); assay: Inhibition of PPARalpha (unknown origin)
T2 sequence (Q07869 whole entry): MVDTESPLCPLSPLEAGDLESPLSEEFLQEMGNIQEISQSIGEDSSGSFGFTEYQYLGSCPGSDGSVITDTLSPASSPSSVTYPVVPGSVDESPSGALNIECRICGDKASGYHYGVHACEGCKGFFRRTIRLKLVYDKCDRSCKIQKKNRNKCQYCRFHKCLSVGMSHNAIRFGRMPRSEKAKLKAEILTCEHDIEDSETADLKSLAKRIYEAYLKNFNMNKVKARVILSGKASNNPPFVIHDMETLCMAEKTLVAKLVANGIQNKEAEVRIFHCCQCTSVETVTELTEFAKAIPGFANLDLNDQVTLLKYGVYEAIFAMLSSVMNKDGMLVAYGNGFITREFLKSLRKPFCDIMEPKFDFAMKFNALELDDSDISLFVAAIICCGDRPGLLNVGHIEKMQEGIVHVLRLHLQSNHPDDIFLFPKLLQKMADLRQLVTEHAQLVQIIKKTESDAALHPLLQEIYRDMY

Rattus norvegicus = assay: Toxicity in rat at 200 to 2000 mg/kg; assay type: organism-based; set-up: dose 200-2000 mg/kg; details: in vivo
Procedure, shortened: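 14-day safety assessment and metabolism study in rats at 200, 600 and 2000 mg/kg.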

[7] = Half life in Sprague-Dawley rat at 10 mg/kg, po; assay type: ADME, organism-based; set-up: dose 10 mg/kg, route oral; details: in vivo
Procedure, shortened: (§2)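 SD rats received 2 mg/kg iv in 50% DMSO/50% PEG200, or 10 mg/kg po in 2% Tween/0.5% methyl cellulose in water. PK parameters come from each route.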

[8] = Tmax in Sprague-Dawley rat at 10 mg/kg, po; assay type: ADME, organism-based; set-up: dose 10 mg/kg, route oral; details: in vivo; procedure, shortened: as §2
[9] = Cmax in C57B6 mouse at 10 mg/kg, po; assay type: ADME, organism-based; set-up: dose 10 mg/kg, route oral; details: in vivo
Procedure, shortened: (§3)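 Male C57B6 mice. IV dose of 2 mg/kg in 50% DMSO/50% PEG200. Oral dose of 10 mg/kg in 2% Tween/0.5% methyl cellulose in water. Values are PK parameters from the iv and po arms.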

[10] = Half life in Sprague-Dawley rat at 2 mg/kg, iv; assay type: ADME, organism-based; set-up: dose 2 mg/kg, route intravenous; details: in vivo; procedure, shortened: as §2
[11] = AUC in Beagle dog at 2 mg/kg, iv; assay type: ADME, organism-based, Canis lupus familiaris; set-up: dose 2 mg/kg, route intravenous; details: plasma
Procedure, shortened: (§4)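 Male dogs were given 2 mg/kg intravenously in 50% DMSO/50% PEG200.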

[12] = AUC in C57B6 mouse at 2 mg/kg, iv; assay type: ADME, organism-based; set-up: dose 2 mg/kg, route intravenous; details: plasma; procedure, shortened: as §3
[13] = Volume of distribution at steady state in Beagle dog at 2 mg/kg, iv; assay type: ADME, organism-based, Canis lupus familiaris; set-up: dose 2 mg/kg, route intravenous; details: in vivo, read-out: Vdss; procedure, shortened: as §4
[14] = target: T3, 11-beta-hydroxysteroid dehydrogenase type 2 (Homo sapiens, UniProt P80365); assay: Inhibition of human 11beta-HSD2 expressed in CHO cells using […] as substrate incubated for 30 mins prior to substrate addition measured after 120 mins by scintillation counting analysis; assay type: cell-based
T3 sequence (P80365 whole entry): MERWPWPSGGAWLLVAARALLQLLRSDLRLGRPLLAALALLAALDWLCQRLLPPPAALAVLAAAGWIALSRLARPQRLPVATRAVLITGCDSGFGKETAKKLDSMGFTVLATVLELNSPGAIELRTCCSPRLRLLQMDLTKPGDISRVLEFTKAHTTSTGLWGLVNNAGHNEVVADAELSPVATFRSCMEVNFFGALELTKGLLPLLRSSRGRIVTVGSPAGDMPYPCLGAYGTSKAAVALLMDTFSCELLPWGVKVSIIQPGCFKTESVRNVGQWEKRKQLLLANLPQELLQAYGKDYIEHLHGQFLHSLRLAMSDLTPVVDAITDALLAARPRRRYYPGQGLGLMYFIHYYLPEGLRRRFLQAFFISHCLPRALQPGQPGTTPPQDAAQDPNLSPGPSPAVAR

[15] = Half life in mouse liver microsomes; assay type: ADME, Microsome
[16] = Clearance in Beagle dog at 2 mg/kg, iv; assay type: ADME, organism-based, Canis lupus familiaris; set-up: dose 2 mg/kg, route intravenous; details: in vivo; procedure, shortened: as §4
[17] = Tmax in Beagle dog at 5 mg/kg, po; details: in vivo
[18] = Cmax in Beagle dog at 5 mg/kg, po; details: in vivo
[19] = Oral bioavailability in Beagle dog at 5 mg/kg; details: in vivo
[20] = target: 11-beta-hydroxysteroid dehydrogenase 1 (Homo sapiens, UniProt P28845); assay: Inhibition of human 11beta-HSD1 expressed in CHO cells using cortisone as substrate incubated for 30 mins prior to substrate addition measured after 120 mins by chemiluminescence assay
Sequence of 11-beta-hydroxysteroid dehydrogenase 1 (P28845 whole entry): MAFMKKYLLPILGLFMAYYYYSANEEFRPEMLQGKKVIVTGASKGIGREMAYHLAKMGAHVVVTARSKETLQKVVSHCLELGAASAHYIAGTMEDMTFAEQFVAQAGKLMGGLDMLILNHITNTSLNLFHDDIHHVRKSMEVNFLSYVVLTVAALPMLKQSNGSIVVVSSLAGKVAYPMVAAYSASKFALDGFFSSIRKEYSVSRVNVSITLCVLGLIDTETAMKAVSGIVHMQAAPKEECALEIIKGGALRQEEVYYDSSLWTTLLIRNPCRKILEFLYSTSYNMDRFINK

IC50 [5]: > 100 µM
IC50 [6]: > 100 µM
half-life [7]: 3.3 h
Tmax [8]: 1.8 h
Cmax [9]: 987 ng/mL
half-life [10]: 8.6 h
AUC [11]: 32400 ng·h/mL
AUC [12]: 3600 ng·h/mL
Vd [13]: 1.8 L/kg
IC50 [14]: > 100 µM
half-life [15]: > 0.5 h
clearance [16]: 1 mL/min/kg
Tmax [17]: 2.8 h
Cmax [18]: 1440 ng/mL
bioavailability [19]: 54%
IC50 [20]: 0.01 µM
Compound: C[C@@H]1CN(c2ccc(F)cc2C(F)(F)F)CCN1S(=O)(=O)c1ccc([C@@](O)(C(N)=O)C(F)(F)F)s1
Activity (Mus musculus [1]): Non-toxic
Activity (Mus musculus [2]): 15%
Activity (Mus musculus [3]): 19%
Activity (Mus musculus [4]): Non-toxic
Activity (Rattus norvegicus): Non-toxic
